pIC50: −log10 of the molar value. Active and inactive are the calls of the source. The calls are words filed in the database; no cut-off is given here.

As a reminder, the pIC50 is the IC50 on a negative log10 scale, so that one unit is a factor of ten. Usually Papp stands for the rate of passage across a membrane or cell layer, normalised by area and donor concentration. A high value points to ready permeation. Broadly, the half-life is the time in which the quantity being followed falls by half. What is called inhibition is the percentage by which the read-out fell short of the control.

In data set [1] the target is T1, Amine oxidase [flavin-containing] A (Homo sapiens, UniProt P21397).
T1 sequence (P21397 whole entry): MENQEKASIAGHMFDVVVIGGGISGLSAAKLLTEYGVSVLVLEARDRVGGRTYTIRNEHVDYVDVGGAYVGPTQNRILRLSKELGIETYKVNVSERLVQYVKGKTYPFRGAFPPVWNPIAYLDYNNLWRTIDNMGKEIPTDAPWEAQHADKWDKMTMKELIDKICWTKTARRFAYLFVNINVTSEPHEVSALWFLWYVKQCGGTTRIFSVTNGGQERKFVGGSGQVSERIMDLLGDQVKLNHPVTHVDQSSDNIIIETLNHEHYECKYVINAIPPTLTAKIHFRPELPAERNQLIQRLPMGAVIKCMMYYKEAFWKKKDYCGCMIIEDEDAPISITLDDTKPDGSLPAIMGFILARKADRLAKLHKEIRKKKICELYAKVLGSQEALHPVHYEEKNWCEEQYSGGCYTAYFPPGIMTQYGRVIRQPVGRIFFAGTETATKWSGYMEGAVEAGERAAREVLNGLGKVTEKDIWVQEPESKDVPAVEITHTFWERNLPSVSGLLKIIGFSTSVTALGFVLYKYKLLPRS
Kind of data set: Inhibition of recombinant human MAO-A expressed in baculovirus infected BTITN-5B1-4 insect cells using p-tyramine as substrate incubated for 10 mins followed by substrate addition measured after 15 mins by Amplex Red assay. Further details: species or system BTI-TN-5B1-4.

Data set [2] concerns the target T1, Amine oxidase [flavin-containing] A. The experiment in a line: Inhibition of recombinant human MAO-A expressed in baculovirus infected BTITN-5B1-4 insect cells using p-tyramine as substrate at 100 uM incubated for 10 mins followed by substrate addition measured after 15 mins by Amplex Red assay. The note with it: bti-tn-5b1-4, 25 min. In a few lines: (§1)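 Microsomal hMAO-A from baculovirus-infected BTI-TN 5B1-4 cells, 1.1 μg protein, in 0.05 M sodium phosphate pH 7.4, preincubated with compound 10 min at 37 °C. Started with 200 μM Amplex Red, 1 U/mL HRP and 1 mM p-tyramine (final). Resorufin fluorescence (ex 545/em 590 nm) read over 15 min at 37 °C; background without enzyme subtracted; vehicle controls run.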

The target of data set [3] is T2, Amine oxidase [flavin-containing] B (Homo sapiens, UniProt P27338).
T2 sequence (P27338 whole entry): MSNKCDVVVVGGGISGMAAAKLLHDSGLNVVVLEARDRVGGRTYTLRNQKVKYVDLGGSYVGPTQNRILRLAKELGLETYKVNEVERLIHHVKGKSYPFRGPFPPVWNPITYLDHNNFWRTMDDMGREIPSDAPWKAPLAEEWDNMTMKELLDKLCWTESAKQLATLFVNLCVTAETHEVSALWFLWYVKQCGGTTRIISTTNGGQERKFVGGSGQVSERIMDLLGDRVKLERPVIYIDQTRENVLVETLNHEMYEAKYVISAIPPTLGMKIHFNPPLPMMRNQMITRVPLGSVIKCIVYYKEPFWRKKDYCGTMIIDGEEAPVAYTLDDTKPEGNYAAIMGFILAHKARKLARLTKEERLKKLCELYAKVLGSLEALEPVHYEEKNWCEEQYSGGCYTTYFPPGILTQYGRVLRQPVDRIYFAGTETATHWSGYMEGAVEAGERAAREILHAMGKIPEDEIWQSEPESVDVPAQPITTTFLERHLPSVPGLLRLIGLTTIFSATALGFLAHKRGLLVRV
Kind of data set: Inhibition of recombinant human MAO-B expressed in baculovirus infected BTITN-5B1-4 insect cells using p-tyramine as substrate incubated for 10 mins followed by substrate addition measured after 15 mins by Amplex Red assay. Further details: species or system BTI-TN-5B1-4.

For data set [4], the target named is T2, Amine oxidase [flavin-containing] B. Kind of data set: Inhibition of recombinant human MAO-B expressed in baculovirus infected BTITN-5B1-4 insect cells using p-tyramine as substrate at 100 uM incubated for 10 mins followed by substrate addition measured after 15 mins by Amplex Red assay. The note with it: bti-tn-5b1-4, 25 min.
The nature of data set [5]: Permeability coefficient of compound incubated for 120 mins by UV-Vis spectroscopy based PAMPA-BBB assay.
A short description of data set [6]: Metabolic stability in human liver microsomes assessed as compound remaining at 1 uM measured upto 60 mins by UPLC-MS/MS analysis. In kind it is ADME, Microsome. Conditions: read-out: Stability. Background: Microsomes from liver hold many membrane-bound enzymes, among them those of drug oxidation.
Data set [7] can be described thus: Metabolic stability in mouse liver microsomes assessed as compound remaining at 1 uM measured upto 60 mins by UPLC-MS/MS analysis. The format is ADME, Microsome. Conditions: read-out: Stability.
Data set [8] can be described thus: Metabolic stability in human liver microsomes assessed as half life at 1 uM measured upto 60 mins by UPLC-MS/MS analysis. The format is ADME, Microsome.
Data set [9] in a line: Metabolic stability in mouse liver microsomes assessed as half life at 1 uM measured upto 60 mins by UPLC-MS/MS analysis. The format is ADME, Microsome.
Data set [10] can be described thus: Metabolic stability in human liver microsomes assessed as intrinsic clearance at 1 uM measured upto 60 mins by UPLC-MS/MS analysis. In kind it is ADME, Microsome. Conditions: read-out: CLH.
Data set [11] can be described thus: Metabolic stability in mouse liver microsomes assessed as intrinsic clearance at 1 uM measured upto 60 mins by UPLC-MS/MS analysis. The format is ADME, Microsome. Conditions: read-out: CLH.
Data set [12] in a line: Chemical stability of compound in CH3COONa/CH3COOH at pH 3.5 assessed as compound remaining at 10 uM incubated overnight by UPLC-MS/MS analysis. In kind it is physicochemical. Conditions: CH3COONa/CH3COOH buffer, read-out: Stability. In a few lines: (§2)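 Overnight incubation at room temperature, 10 μM final. Buffers: pH 3.5 CH₃COONa/CH₃COOH 0.1 M; pH 7.4 NaH₂PO₄/NaHPO₄ 10 mM; pH 10.4 NaHCO₃/Na₂CO₃ 0.5 M. Aliquots taken at t = 0 and after incubation, analysed by UPLC-MS/MS; expressed as % remaining.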

A short description of data set [13]: Chemical stability of compound in NaH2PO4/NaHPO4 at pH 7.4 assessed as compound remaining at 10 uM incubated overnight by UPLC-MS/MS analysis. The note with it: NaH2PO4/NaHPO4 buffer, read-out: Stability. The format is physicochemical. In a few lines: as §2
Data set [14] is described as follows: Chemical stability of compound in NaHCO3/Na2CO3 at pH 10.4 assessed as compound remaining at 10 uM incubated overnight by UPLC-MS/MS analysis. In kind it is physicochemical. The note with it: NaHCO3/Na2CO3 buffer, read-out: Stability. A digest of the protocol: as §2
For data set [15], the target named is T2, Amine oxidase [flavin-containing] B. Kind of data set: Inhibition of recombinant human MAO-B expressed in baculovirus infected BTITN-5B1-4 insect cells using p-tyramine as substrate at 100 uM incubated for 10 mins followed by substrate addition measured after 15 mins by Amplex Red assay relative to control. The note with it: BTI-TN-5B1-4, human, 25 min.

Another data set has as its system SH-SY5Y. The experiment in a line: Neurotoxicity against human SH-SY5Y cells assessed as reduction in cell viability at 100 uM incubated for 24 hrs by MTT assay. In kind it is functional, cell-based. A digest of the protocol: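 SH-SY5Y cells in Ham's F12/EMEM 1:1 with 15% FBS, seeded at 2×10^5 cells/mL and grown 24 h. Treated with 100 μM compound (1% DMSO) for 24 h, then MTT for 2 h; formazan dissolved in DMSO and absorbance read at 540 nm. Viability as % of vehicle control; at least 3 experiments, ANOVA with Bonferroni test.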

The target in data set [16] is T1, Amine oxidase [flavin-containing] A. The experiment in a line: Inhibition of recombinant human MAO-A expressed in baculovirus infected BTITN-5B1-4 insect cells using p-tyramine as substrate at 100 uM incubated for 10 mins followed by substrate addition measured after 15 mins by Amplex Red assay relative to control. Conditions: BTI-TN-5B1-4, human, 25 min. A digest of the protocol:
as §1

In the case of `Cc1cc(=O)oc2c(NC(=O)OCc3ccccc3)c(O)ccc12`, the pIC50 in data set [1] is 4.76.
Turning to `Cc1cc(=O)oc2c(NC(=O)CC(C)(C)C)c(O)ccc12`, in [2], the “inhibition (INH)” value is “Not Active”. In addition, the pIC50 in data set [3] is 5.13.
Regarding `CCC(=O)Nc1c(O)ccc2c(C)cc(=O)oc12`, the “inhibition (INH)” value in [2] and in data set [4] was “Not Active” each time. The pIC50 in data set [3] is 4.28.
As for `Cc1cc(=O)oc2c(NC(=O)C(C)C)c(O)ccc12`, the “inhibition (INH)” value in [2] and in [4] was “Not Active” each time. Besides, the pIC50 in data set [3] was 4.51.
In the case of `CCOC(=O)Nc1c(O)ccc2c(C)cc(=O)oc12`, in data set [4], the “inhibition (INH)” value is recorded as “Not Active”. Also, the Papp at 2 h in [5] amounted to 4.9 ×10⁻⁶ cm/s.
Take `Cc1ccc(C(=O)Nc2c(O)ccc3c(C)cc(=O)oc23)cc1`: the remaining at 1 h, 1 µM in data set [6] amounted to 0.5%; in data set [7], 8.3%. Also, the half-life at 1 µM turned out to be 6.84 min in [8] and 17.1 min in data set [9]. Besides, the microsomal CLint at 1 µM came to 196 µL/min/mg in data set [10] and 131 µL/min/mg in [11]. Besides, the remaining at 10 µM came to 98% in [12], 113% in data set [13] and 118% in data set [14]. This molecule also had a Papp at 2 h in [5] of 8.6 ×10⁻⁶ cm/s.
As to `Cc1cc(=O)oc2c(NC(=O)OCC(C)C)c(O)ccc12`, the “inhibition (INH)” value in data set [2] and in [4] was “Not Active” each time.
`O=C(NCCN1CCOCC1)c1ccc(Cl)cc1` [MOCLOBEMIDE]: the inhibition at 100 µM in data set [15] was determined as 50%.
In the case of `Cc1cc(=O)oc2c(NC(=O)Oc3ccccc3)c(O)ccc12`, the “inhibition (INH)” value in data set [2] is on record as “Not Active”. In addition, the result with SH-SY5Y was Active.
On to `COC(=O)Nc1c(O)ccc2c(C)cc(=O)oc12`, for which, in data set [2], the “inhibition (INH)” value is on record as “Not Active”. Also, the inhibition at 100 µM in data set [15] amounted to 50%.
Turning to `COc1cc(C(=O)Nc2c(O)ccc3c(C)cc(=O)oc23)cc(OC)c1OC`, in [2], the “inhibition (INH)” value is “Not Active”. In addition, the pIC50 in [3] was 4.17. Moreover, in data set [15], the inhibition at 100 µM turned out to be 50%.
With `Cc1cc(=O)oc2c(NC(=O)CCl)c(O)ccc12`, the “inhibition (INH)” value in [2] is “Not Active”. Besides, in data set [3], the pIC50 is 4.07.
As to `C=CC(=O)Nc1c(O)ccc2c(C)cc(=O)oc12`, the pIC50 is 4.42 in data set [1] and 4.79 in data set [3].
For the molecule `Cc1cc(=O)oc2c(NC(=O)OC(C)C)c(O)ccc12`, the pIC50 in [1] was 5.73.
The same measure, in the same setting: to `Cc1cc(=O)oc2c(NC(=O)OCCl)c(O)ccc12` belongs 5.04; to `Cc1cc(=O)oc2c(NC(=O)/C=C/c3ccccc3)c(O)ccc12`, 7.66.
For the molecule `Cc1cc(=O)oc2c(NC(=O)c3ccco3)c(O)ccc12`, in [16], the inhibition at 100 µM came out at 50%. Also, the pIC50 in data set [3] was 4.76.
